ChEMBL document CHEMBL4765368, “Structure guided design and synthesis of furyl thiazolidinedione derivatives as inhibitors of GLUT 1 and GLUT 4, and evaluation of their anti-leukemic potential” (Eur J Med Chem, 2020)
The source made the active and inactive calls. The calls are words filed in the database; no cut-off is given here.

Tests used:
[1] = system: MDA-MB-231; assay: Cytotoxicity against human MDA-MB-231 cells assessed as reduction in cell viability measured after 48 hrs by Hoechst 33342/propidium iodide staining based imaging analysis; format: functional
Procedure, shortened: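 Cells were seeded at 10,000 per well (HS-27 at 3,000) in 10% FBS RPMI (leukemic lines) or DMEM (MDA-MB-231, HS-27). Compound in DMSO (1% v/v final) at 0.5–100 µM for 48 h. Hoechst 33342 and PI were added 2 h before automated imaging; dead cells were co-stained. Quadruplicates. CC50 was taken by linear interpolation between the two concentrations nearest 50% death.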

[2] = system: CCRF-CEM; assay: Induction of apoptosis in human CCRF-CEM cells assessed as late apoptotic cells at CC50 measured after 24 hrs by AnnexinV-FITC/propidium iodide staining based flow cytometry analysis relative to control; format: functional
Procedure, shortened: (§1)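 CCRF-CEM cells in RPMI with 10% FBS were seeded in 24-well plates, incubated overnight, given fresh medium, then treated for 24 h. Cells were PBS-washed, spun at 500 g for 5 min at 4 °C, and resuspended in ice-cold binding buffer. They were stained with annexin V-FITC and PI for 15 min on ice in the dark, then read by flow cytometry. Untreated cells were the negative control; triplicates.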

[3] = system: CCRF-CEM; assay: Induction of apoptosis in human CCRF-CEM cells assessed as early apoptotic cells at CC50 measured after 24 hrs by AnnexinV-FITC/propidium iodide staining based flow cytometry analysis relative to control; format: functional; procedure, shortened: as §1
[4] = system: CCRF-CEM; assay: Induction of apoptosis in human CCRF-CEM cells assessed as necrotic cells at CC50 measured after 24 hrs by AnnexinV-FITC/propidium iodide staining based flow cytometry analysis relative to control; format: functional; procedure, shortened: as §1
[5] = system: CCRF-CEM; assay: Cell cycle arrest in human CCRF-CEM cells assessed as decrease in accumulation at G2/M phase measured after 72 hrs by NIM-DAPI staining based flow cytometry; format: functional
Procedure, shortened: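 An asynchronous CEM culture was seeded at 100,000 cells/well in 1 mL complete RPMI and exposed to 10, 25 or 50 μM for 72 h. Controls were untreated cells, DMSO and hydrogen peroxide. Cells were pelleted at 262 g, resuspended, and stained with NIM-DAPI, which permeabilizes and stains DNA in one step. About 100,000 events per sample were read by flow cytometry. Triplicates.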

[6] = target: T1, Solute carrier family 2, facilitated glucose transporter member 1 (Homo sapiens) (UniProt P11166); assay: Inhibition of GLUT1 in human CCRF-CEM cells assessed as decrease in mTOR phosphorylation at 10 uM measured after 6 hrs by Western blot analysis; format: cell-based
T1 sequence (whole entry): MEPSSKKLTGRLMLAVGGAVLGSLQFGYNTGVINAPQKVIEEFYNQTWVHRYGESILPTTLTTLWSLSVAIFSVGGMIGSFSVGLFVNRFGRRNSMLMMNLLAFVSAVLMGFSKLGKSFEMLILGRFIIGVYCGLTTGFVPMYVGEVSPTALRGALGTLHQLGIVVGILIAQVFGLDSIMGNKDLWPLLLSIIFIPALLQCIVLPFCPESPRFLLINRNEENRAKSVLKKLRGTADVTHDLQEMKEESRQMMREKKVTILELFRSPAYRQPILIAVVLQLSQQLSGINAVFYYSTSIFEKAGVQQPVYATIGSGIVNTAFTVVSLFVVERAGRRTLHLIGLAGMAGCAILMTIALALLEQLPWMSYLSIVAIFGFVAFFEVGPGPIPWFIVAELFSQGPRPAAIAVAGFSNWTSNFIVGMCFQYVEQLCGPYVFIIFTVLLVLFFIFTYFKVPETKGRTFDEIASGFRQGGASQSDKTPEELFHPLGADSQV
Procedure, shortened: (§2)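 CEM cells were treated with 10 µM for 6 h. Untreated cells were the negative control and staurosporine the positive control. Cells were washed with cold PBS, lysed in Laemmli buffer with protease inhibitors, sonicated and quantified. Blots were blocked 45 min in PBS-Tween-5% milk, with primary antibody 3 h and secondary 1 h at room temperature.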

[7] = system: CCRF-CEM; assay: Induction of apoptosis in human CCRF-CEM cells assessed as activation of caspase 3 at 10 uM measured after 6 hrs by Western blot analysis; format: functional, cell-based; procedure, shortened: as §2
[8] = Selectivity index, ratio of IC50 for human WBC to CC50 for human CCRF-CEM cells
Procedure, shortened: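 Donor blood was layered on HiSep and centrifuged at 400×g for 30 min; mononuclear cells were washed and RBC-lysed to give WBCs. WBCs were seeded overnight at 37 °C, 5% CO2, then exposed to 2.5–100 µM for 48 h. MTT was added for 4 h at 37 °C, formazan was dissolved in DMSO and A570 read. The CEM CC50 came from a 48 h Hoechst/PI imaging assay.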

[9] = Toxicity in SCID mouse assessed as distress at 1000 mg/kg, ip administered as single dose; format: organism-based; conditions: in vivo
[10] = Toxicity in SCID mouse assessed as distress at 1000 mg/kg, ip administered as single dose measured within 6 hrs; format: organism-based; conditions: in vivo
[11] = system: CCRF-CEM; assay: Antitumor activity against human CCRF-CEM cells xenografted in SCID mouse assessed as reduction in tumor growth at 50 mg/kg, ip administered daily for 5 days with 2 days interval for 18 days; format: functional, organism-based; conditions: time 18.0 day
Procedure, shortened: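 SCID mice aged 8-10 weeks, in individually ventilated cages on a 12 h light/dark cycle, autoclaved pellets and water ad libitum. 1×10^5 CEM cells were injected on the back to form palpable tumors, which were minced and regrafted. Compound given 50 mg/kg i.p. on days 1-5, 8-12 and 15-18. Saline vehicle group; doxorubicin 20 mg/kg i.p. reference group. n=6 per group. Tumor volume by caliper every two days as (width)² x length/2.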

[12] = Toxicity in SCID mouse xenografted with human CCRF-CEM cells assessed as body weight loss at 50 mg/kg, ip administered daily for 5 days with 2 days interval for 18 days; format: organism-based; conditions: in vivo, 432 h, time 18 day
[13] = species on record: Homo sapiens; assay: Selectivity ratio of IC50 for inhibition of transport activity of human GLUT4 expressed in hexose transporter deficient W4000fgy1 erg4 yeast cells to IC50 for inhibition of transport activity of human GLUT1 expressed in hexose transporter deficient VW4000fgy1 yeast cells; format: cell-based
Procedure, shortened: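 GLUT1 (VW4000fgy1) or GLUT4 (VW4000fgy1erg4) hxt0 yeast were grown on maltose and then glucose and resuspended in PBS pH 7.4 at OD600 ~10. Compound was used at 0.1–100 μM, final 1% DMSO. Uptake of 5 mM 14C-glucose over 10 min was stopped with ice-cold quench buffer, filtered and counted by scintillation. IC50 was taken from dose-response curves of three independent measurements.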

[14] = target: T1, Solute carrier family 2, facilitated glucose transporter member 1 (Homo sapiens); assay: Inhibition of transport activity of human GLUT1 expressed in hexose transporter deficient VW4000fgy1 yeast cells assessed as reduction in transporter-mediated [14C]-hexose uptake into cells by measuring relative activity at 100 uM measured after 10 mins by scintillation counting method relative to control; format: cell-based; set-up: scale not given: the % may be the effect or the level left
Procedure, shortened: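 The hxt0 yeast strain expressing one human GLUT was grown at 30 °C and resuspended in PBS pH 7.4 at OD600 ~10. Uptake was started with 14C-glucose at 5 mM final (GLUT1, GLUT4) or 14C-fructose at 10 mM final (GLUT5). It was quenched after 10 min with ice-cold 0.1 M KPi/0.1 M LiCl pH 5.5, filtered and counted by scintillation. Compound at 100 μM with 1% DMSO; DMSO control and phloretin 200 μM (GLUT1/4) or MSNBA 100 μM (GLUT5) as references. Triplicates.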

SMILES | CC50 [1] | Activity [2] | Activity [3] | Activity [4] | Activity [5] | inhibition [6] | Activity [7] | Ratio IC50 [8] | Activity [9] | Activity [10] | Activity [11] | Activity [12] | Ratio IC50 [13] | Activity [14]
O=C(CN1C(=O)S/C(=C/c2ccco2)C1=O)Nc1nc2ccccc2s1 | 45.1 µM | 55.87% | 1.38% | 16.6% | Dose-dependent effect | Active | Active | 107 | Toxic | Non-Toxic | Active | Non-Toxic |  | 
O=C(CN1C(=O)S/C(=C/c2ccco2)C1=O)Nc1ccc(Cl)c(Cl)c1 |  |  |  |  |  |  |  |  |  |  |  |  | 10 | 30%
